Experimental data collected from several papers.
Organism: Plasmodium falciparum
Read-out: parasite growth
Method: SYBR Green

| SMILES | system | setting | endpoint | value |
| --- | --- | --- | --- | --- |
| Cc1cc(Nc2ccc(S(F)(F)(F)(F)F)cc2)n2nc(C(C)(F)F)nc2n1 | DD2 | blood stage | EC50 | 8.5 nM |
| CCN(CC)CCCC(C)Nc1ccnc2cc(Cl)ccc12 (stereo not drawn) | DD2 | 96 h, drug-resistant strain, blood stage | IC50 | 75 nM |
| O[C@@H](CNCCN1CCN(C(c2ccccc2)c2ccccc2)CC1)c1cc(Cl)cc2c1-c1ccc(Cl)cc1C2 | W2 | 48 h, drug-resistant strain, blood stage | IC50 | 13 nM |
| C[N+]1=C2C=C(NCCc3ccc(O)cc3)C(=O)c3[nH]cc(c32)CC1 | W2 | blood stage | IC50 | 32.3 nM |
| COCC(=O)N1CCC[C@H](C(=O)NCc2nc(-c3ccccc3)cs2)C1 | DD2 | blood stage | EC50 | 69 nM |
| CCCCCCCNC[C@@H](O)c1cc(Cl)cc2c1-c1ccc(Cl)cc1C2 | W2 | 48 h, drug-resistant strain, blood stage | IC50 | 4.7 nM |
| C[C@@H]1CC[C@H]2[C@@H](C)C(=O)O[C@@H]3O[C@@]4(C)CC[C@@H]1[C@]32OO4 | DD2 | drug-resistant strain, blood stage | IC50 | 76 nM |
| Cn1cc2c3c1C(=O)C(N)=CC3=NCC2 | W2 | blood stage | IC50 | 5770 nM |
| CCCN(CCc1cccs1)[C@H]1CCc2c(O)cccc2C1 | DD2 | 48 h, drug-resistant strain, blood stage | IC50 | 9270 nM |
| CCOCC(=O)N1CCC[C@H](C(=O)NCc2nc(-c3ccc(C#N)cc3)cs2)C1 | DD2 | blood stage | EC50 | 6.2 nM |
| O=Cc1cn(Cc2cn(-c3ccnc4cc(Cl)ccc34)nn2)c2ccccc12 | 3D7 | 10 µM, blood stage | inhibition | 24.5% |
| O[C@H](CN[C@@H](COCC1CC1)Cc1ccccc1)c1cc(Cl)cc2c1-c1ccc(Cl)cc1C2 | W2 | 48 h, drug-resistant strain, blood stage | IC50 | 5.4 nM |
| COCC(=O)N1CCC[C@H](C(=O)NCc2nc(-c3ccc(C#N)cc3)cs2)C1 | DD2 | 72 h, blood stage | EC50 | 18 nM |
| COc1ccc(C2CC3=C(C(=O)O2)C(c2ccccc2Cl)C(C(=O)OC(C)(C)C)=C(C)N3)cc1OC (mixture of isomers) | 3D7 | 72 h, blood stage | EC50 | > 13000 nM |
| O=C1c2[nH]cc3c2C(=NCC3)c2c(-c3ccc(O)cc3)c[nH]c21 | 3D7 | blood stage | IC50 | 2090 nM |
| O[C@H](CN1CCN(C(c2ccccc2)c2ccccc2)CC1)c1cc(Cl)cc2c1-c1ccc(Cl)cc1C2 | W2 | 48 h, drug-resistant strain, blood stage | IC50 | 70.2 nM |
| C[C@@H]1CC[C@H]2[C@@H](C)C(=O)O[C@@H]3O[C@@]4(C)CC[C@@H]1[C@]32OO4 | – | 72 h | EC50 | 14 nM |
| CCCCCCNCC(O)c1cc(Cl)cc2c1-c1ccc(Cl)cc1C2 (racemic) | W2 | 48 h, drug-resistant strain, blood stage | IC50 | 6 nM |
| C[N+]1=C2C=C(N/C=C/c3ccc(O)cc3)C(=O)c3[nH]cc(c32)CC1 | DD2 | blood stage | IC50 | 498 nM |
| CCCCCNC[C@@H](O)c1cc(Cl)cc2c1-c1ccc(Cl)cc1C2 | W2 | 48 h, drug-resistant strain, blood stage | IC50 | 8.6 nM |
| C[N+]1=C2C=C(N)C(=O)c3[nH]cc(c32)CC1 | W2 | blood stage | IC50 | 681 nM |
